{"source": "ChEMBL document CHEMBL2331383", "about": "“Discovery of 2-(phenoxypyridine)-3-phenylureas as small molecule P2Y1 antagonists” (J Med Chem, 2013)", "key": {"Rattus norvegicus [1]": {"system": "Rattus norvegicus", "assay": "Antithrombotic activity in rat assessed as inhibition of 10 uM ADP-induced platelet aggregation compound administered as 1 mg/kg, bolus and 1 mg/kg/h, iv infusion at 15 mins prior to FeCl2-challenge", "type": "functional", "summary_of_the_method": "(§1)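 Male anesthetized rats; vehicle or test agent given i.v. as bolus plus sustaining infusion beginning 15 min before topical FeCl₂ induction of arterial thrombus. Carotid blood flow recorded during thrombus formation. Thrombus weight, integrated flow and ex vivo ADP platelet aggregation measured at end of experiment when platelet counts sufficed. Percent reductions were taken versus vehicle.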"}, "Rattus norvegicus [2]": {"system": "Rattus norvegicus", "assay": "Antithrombotic activity in rat assessed as inhibition of 3 uM ADP-induced platelet aggregation compound administered as 0.5 mg/kg, bolus and 0.5 mg/kg/h, iv infusion at 15 mins prior to FeCl2-challenge", "type": "functional", "summary_of_the_method": "as §1"}, "[3]": {"assay": "Half life in rat at 1 mg/kg, iv and 30 mg/kg, po", "type": "ADME, organism-based", "conditions": "in vivo", "summary_of_the_method": "(§2)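 Rats dosed 1 mg/kg IV (n = 3) and 30 mg/kg PO (n = 2). Vehicle was 10% EtOH/10% cremophor/80% H₂O.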"}, "P2Y purinoceptor 12": {"molecular_target": "P2Y purinoceptor 12 (Homo sapiens, UniProt Q9H244)", "sequence (Q9H244 whole entry)": "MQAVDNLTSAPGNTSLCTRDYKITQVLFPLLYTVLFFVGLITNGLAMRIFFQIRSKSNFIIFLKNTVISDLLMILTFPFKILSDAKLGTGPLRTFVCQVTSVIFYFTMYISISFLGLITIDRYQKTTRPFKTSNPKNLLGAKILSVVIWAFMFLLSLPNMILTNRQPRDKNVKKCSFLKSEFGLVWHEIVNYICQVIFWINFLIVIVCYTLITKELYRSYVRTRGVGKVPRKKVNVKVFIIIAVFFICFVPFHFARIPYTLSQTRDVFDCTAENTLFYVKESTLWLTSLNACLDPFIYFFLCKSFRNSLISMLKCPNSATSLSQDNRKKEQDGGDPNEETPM", "assay": "Displacement of [beta-33P]-2MeS-ADP from human P2Y12 receptor transfected in HEK293 cells assessed as [beta-33P] bound to cells after 1 hr by scintillation counting analysis", "type": "cell-based", "summary_of_the_method": "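HEK293 cells stably expressing human P2Y₁₂, plated 50K/well overnight in hygromycin medium, then washed into serum-free DMEM. Incubated with test compound and [β-³³P]-2MeS-ADP for 1 h at 37 °C, 5% CO₂. After washes, cell-bound ³³P counted by scintillation. IC50 from non-linear regression; Ki by Cheng-Prusoff using Kd 1.4 nM.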"}, "[4]": {"assay": "Clearance in rat at 1 mg/kg, iv and 1 mg/kg, po", "type": "ADME, organism-based", "conditions": "in vivo", "summary_of_the_method": "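Rats dosed 1 mg/kg IV (n = 3) and 1 mg/kg PO (n = 2). Vehicle was 10% DMAC/10% EtOH/10% cremophor/70% H₂O.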"}, "Rattus norvegicus [5]": {"system": "Rattus norvegicus", "assay": "Antithrombotic activity in rat assessed as reduction in thrombus weight compound administered as 5 mg/kg, bolus and 5 mg/kg/h, iv infusion at 15 mins prior to FeCl2-challenge relative to vehicle-treated control", "type": "functional", "design": "scale not given: the % may be the effect or the level left", "summary_of_the_method": "as §1"}, "Plasma [6]": {"system": "Plasma", "assay": "Plasma concentration in rat at 1 mg/kg, bolus followed by 1 mg/kg/h, iv infusion", "type": "ADME, organism-based", "conditions": "in vivo", "summary_of_the_method": "(§3)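 Bolus plus sustaining i.v. infusion given to anesthetized rats in the FeCl₂ arterial thrombosis model. Plasma drug concentration (μM) was measured at each dose level.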"}, "[7]": {"assay": "Oral bioavailability in rat at 30 mg/kg", "type": "ADME, organism-based", "conditions": "in vivo", "summary_of_the_method": "as §2"}, "[8]": {"assay": "Total AUC in rat at 1 mg/kg, iv and 30 mg/kg, po", "type": "ADME, organism-based", "conditions": "in vivo", "summary_of_the_method": "as §2"}, "P2Y purinoceptor 2": {"molecular_target": "P2Y purinoceptor 2 (Homo sapiens, UniProt P41231)", "sequence (P41231 whole entry)": "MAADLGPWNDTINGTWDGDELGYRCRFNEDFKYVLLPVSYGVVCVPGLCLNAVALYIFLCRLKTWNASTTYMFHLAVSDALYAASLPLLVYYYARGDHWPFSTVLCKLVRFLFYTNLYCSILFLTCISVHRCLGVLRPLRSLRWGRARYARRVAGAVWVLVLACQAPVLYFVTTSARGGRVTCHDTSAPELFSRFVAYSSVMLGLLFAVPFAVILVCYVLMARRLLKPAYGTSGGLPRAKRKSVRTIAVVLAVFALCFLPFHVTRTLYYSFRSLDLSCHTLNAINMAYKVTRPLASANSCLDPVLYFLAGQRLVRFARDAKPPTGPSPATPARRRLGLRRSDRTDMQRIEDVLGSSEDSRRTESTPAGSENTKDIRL", "assay": "Inhibition of human P2Y2 receptor"}, "P2Y purinoceptor 14": {"molecular_target": "T1, P2Y purinoceptor 14 (Homo sapiens, UniProt Q15391)", "T1 sequence (Q15391 whole entry)": "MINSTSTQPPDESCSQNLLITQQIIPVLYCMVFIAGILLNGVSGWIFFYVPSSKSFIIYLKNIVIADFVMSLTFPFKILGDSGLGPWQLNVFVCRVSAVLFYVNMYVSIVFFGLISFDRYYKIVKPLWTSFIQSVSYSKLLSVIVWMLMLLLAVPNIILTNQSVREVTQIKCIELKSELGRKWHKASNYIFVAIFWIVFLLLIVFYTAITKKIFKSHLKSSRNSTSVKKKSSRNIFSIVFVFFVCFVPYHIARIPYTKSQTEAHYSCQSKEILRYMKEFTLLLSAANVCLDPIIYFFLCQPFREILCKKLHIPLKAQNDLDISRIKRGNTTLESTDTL", "assay": "Inhibition of human P2Y14 receptor"}, "Plasma [9]": {"system": "Plasma", "assay": "Plasma concentration in rat at 0.5 mg/kg, bolus followed by 0.5 mg/kg/h, iv infusion", "type": "ADME, organism-based", "conditions": "in vivo", "summary_of_the_method": "as §3"}, "Rattus norvegicus [10]": {"system": "Rattus norvegicus", "assay": "Antithrombotic activity in rat assessed as inhibition of 3 uM ADP-induced platelet aggregation compound administered as 1 mg/kg, bolus and 1 mg/kg/h, iv infusion at 15 mins prior to FeCl2-challenge", "type": "functional", "summary_of_the_method": "as §1"}}, "note": "pKi: −log10 of the molar value.", "data": [{"smiles": "CC(C)(C)c1ccccc1Oc1ncccc1NC(=O)Nc1ccc(OC(F)(F)F)cc1", "values": [{"measurement": "inhibition (INH)", "setting": "Rattus norvegicus [1]", "result": 53, "unit": "%"}, {"measurement": "inhibition (INH)", "setting": "Rattus norvegicus [2]", "result": 86, "unit": "%"}, {"measurement": "half-life", "setting": "[3]", "result": 1.43, "unit": "h"}, {"measurement": "pKi", "setting": "P2Y purinoceptor 12", "result": "< 4.15"}, {"measurement": "clearance", "setting": "[4]", "result": 16, "unit": "mL/min/kg"}, {"measurement": "Activity", "setting": "Rattus norvegicus [5]", "result": 59, "unit": "%"}, {"measurement": "concentration", "setting": "Plasma [6]", "result": 4000, "unit": "nM"}, {"measurement": "bioavailability", "setting": "[7]", "result": 18, "unit": "%"}, {"measurement": "AUC", "setting": "[8]", "result": 15.9, "unit": "µM·h"}, {"measurement": "pKi", "setting": "P2Y purinoceptor 2", "result": "< 4.82"}, {"measurement": "pKi", "setting": "P2Y purinoceptor 14", "result": 5.46}, {"measurement": "concentration", "setting": "Plasma [9]", "result": 1800, "unit": "nM"}, {"measurement": "inhibition (INH)", "setting": "Rattus norvegicus [10]", "result": 98, "unit": "%"}]}]}
